The text below walks through data of paper PMC4465239 (Journal of autoimmunity, 2013).

For one test, the system named is I-A^g7. The test is described as follows: Half life of peptide:MHC interaction. The conditions noted are these: HPSEC, 37°C. Type of test: binding, mouse. A digest of the protocol: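 I-Ag7 monomer (1 µM) was loaded with 10 µM C-terminally fluoresceinated peptide for 24–72h at 37°C in 100mM citrate phosphate pH 5, 0.2% NP-40, 0.02% azide, 10mM EDTA and protease inhibitors. Free peptide was removed on a BSA-blocked G-50 spin column, and 2mM unlabelled competitor peptide was added. Samples dissociated at 37°C, were resolved by size-exclusion HPLC with fluorescence detection, and t½ = ln2/decay slope.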
Background: Size exclusion chromatography separates by hydrodynamic size, large species first.

In test [1] the test system is BDC-2.5 T cells. The format is cell-based, mouse. In short, it runs like this: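 BDC-2.5 splenocytes were primed 14 d with 1µM mimotope, Ficoll-purified, then restimulated 14 d with irradiated (3000 rad) syngeneic splenocytes plus 1µM mimotope or 10µM variant. They were then challenged with graded mimotope and irradiated splenocytes at 37°C. After 48h, 0.4µCi/well [3H]thymidine was added and incorporation counted 18h later. Four independent experiments in duplicate; mean ± SEM; Student's t test.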

Test [2] relates to BDC-2.5 T cells. The test is described as follows: Proliferation of anergized cells with or without exogenous IL-2. The conditions noted are these: for proliferation on mimotope rechallenge with IL-2: with 3.5ng/well recombinant IL-2, mimotope+IL-2 vs. variant+IL-2 p=0.001; for proliferation on mimotope rechallenge without IL-2: without exogenous IL-2, mimotope vs. variant p=0.05. Type of test: cell-based, mouse. A digest of the protocol:
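Anergy was induced as follows: 14 d with 1µM mimotope, then 14 d with 1µM mimotope or 10µM variant plus irradiated APC. Cells were rechallenged with irradiated syngeneic splenocytes and graded mimotope, with or without 3.5ng/well recombinant mouse IL-2, for 48h at 37°C. [3H]thymidine (0.4µCi/well) was added for a further 18h. Stimulation index = stimulated CPM/unstimulated CPM. One-way ANOVA with Bonferroni post test.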

The target in test [3] is I-A^g7 monomer (class II MHC of the NOD mouse) (mouse (NOD)). The experiment in a line: SEC.

Where two headings read alike, the source gives them in different places. Where no end group is shown, it is not given here. fluorescein = fluorescein label at the C-terminus Where only a bound is given, the exact number is not on record here.

For AHYPIPADMDV [YPDV], the “stability of complex with I-A^g7” value in the test with I-A^g7 is given as “much less stable complex”. In addition, the induction of anergy result with BDC-2.5 T cells [1] was “sufficient to induce an anergic phenotype”. The induction of anergy entry in the test with BDC-2.5 T cells [1] (listed as MHC variant peptide) is “can induce anergy in BDC-2.5 T cells”. Besides, in the test with BDC-2.5 T cells [2], the “proliferation on mimotope rechallenge with IL-2” value was “did not exhibit proliferation above background” and the “proliferation on mimotope rechallenge without IL-2” value is recorded as “little proliferation above background”.

As for “AHHPIWARMDA [mimotope, reference compound]”, in the test on I-A^g7, the “stability of complex with I-A^g7” value is listed as “extremely stable complex”. The “background proliferation with IL-2, no peptide rechallenge” value in the test with BDC-2.5 T cells [2] (cells not stimulated with peptide, plus 3.5ng/well recombinant IL-2) was “increased background proliferation”. Further, in the test with BDC-2.5 T cells [2], the “proliferation on mimotope rechallenge with IL-2” value is “maintained a normal dose response to agonist stimulation” and the “proliferation on mimotope rechallenge without IL-2” value is “typical proliferation profile”.

B1: IL-2: recombinant mouse IL-2 (protein, UniProt P04351 21-169, looked up)
Interleukin-2: APTSSSTSSSTAEAQQQQQQQQQQQQHLEQLLMDLQELLSRMENYRNLKLPRMLTFKFYLPKQATELKDLQCLEDELGPLRHVLDLTQSKSFQLEDAENFISNIRVTVVKLKGSDNTFECQFDDESATVVDFLRRWIAFCQSIISTSPQ
B1: the “rescue of proliferation of anergized T cells by IL-2” value in the test with BDC-2.5 T cells [2] (exogenous recombinant IL-2, 3.5ng/well) is on record as “does not rescue proliferation of anergized T cells”.

Take AHHPIWARMDA-fluorescein [BDC-2.5 mimotope peptide …]: the half life of the peptide:MHC complex in test [3] is greater than 36 h.

Molecule AHYPIPADMDV-fluorescein [YPDV MHC variant peptide …] registered a half life of the peptide:MHC complex in test [3] of 4 h.
